The record followed here is ChEMBL document CHEMBL1629507, “Small molecule inhibitors of hantavirus infection” (Bioorg Med Chem Lett, 2010).

Calls of active or inactive are those of the source. No cut-off for these calls is given here. Where a SMILES comes first, the peptide text is derived from it. Bridges are numbered along the chain shown (N, C = ends). [ ]: non-standard residue; d: D form. The star is where a group is joined. Phe(4-F) = N[CH](Cc1ccc(F)cc1)C(=O)O; Tos = Cc1ccc(S(=O)(=O)*)cc1

What all share (type): cell-based
Test [1] deals with T1, Integrin alpha-V/beta-3 (Homo sapiens) (UniProt P05106+P06756). As to the kind of experiment: Inhibition of human […] alphaVbeta3 expressed in african green monkey Vero E6 cells assessed as inhibition of SNV SN77734 entry at 1 mM.
Test [2] deals with T1, Integrin alpha-V/beta-3 (Homo sapiens). As to the kind of experiment: Inhibition of human alphaVbeta3 receptor expressed in african green monkey Vero E6 cells assessed as inhibition of SNV infection in cells at 1 uM by immunofluorescent assay. In outline: (§1)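 Vero E6 cells (10^4/well, duplicate wells) were grown 24 h at 37 °C in MEM with 2.5% FBS. They were pretreated 1 h at 37 °C with small molecules (1 µM) or cyclic peptides (2 mM, in PBS pH 7.4). SNV strain SN77734 (500–1,000 FFU/ml) was then added for 1 h, then washed out. After 24–36 h, cells were fixed and stained with anti-SNV N plus FITC antibody, and foci counted. % inhibition is relative to untreated cells, normalized to ReoPro 80 µg/ml set as 80%; at least 4 replicates.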

Test [3] has the same target. The experiment in a line: Inhibition of human alphaVbeta3 receptor expressed in african green monkey Vero E6 cells assessed as inhibition of SNV infection in cells by immunofluorescent assay. The method, boiled down:
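SNV infection of Vero E6 cells in a dose-response format. Cells were pretreated 1 h at 37 °C with compound across a concentration range, then exposed to virus for 1 h, washed, and cultured 24–36 h. Infected foci were counted by anti-N immunofluorescence. Inhibition was taken relative to untreated cells and normalized to ReoPro. EC50 derived from curves; points are the mean and standard error of N = 4.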

For test [4], the target named is T2, Integrin alpha-V/beta-1 (Homo sapiens) (UniProt P05556+P06756). The experiment in a line: Inhibition of human […] alphaVbeta1 expressed in african green monkey Vero E6 cells assessed as inhibition of PHV-1 entry at 1 mM.
Test [5] deals with T1, Integrin alpha-V/beta-3 (Homo sapiens). The experiment in a line: Inhibition of human […] alphaVbeta3 expressed in african green monkey Vero E6 cells assessed as inhibition of Hantaan 76/118 viral entry at 10 uM.
Test [6] deals with T2, Integrin alpha-V/beta-1 (Homo sapiens). As to the kind of experiment: Inhibition of human […] alphaVbeta1 expressed in african green monkey Vero E6 cells assessed as inhibition of PHV-1 entry at 10 uM.
Test [7] deals with T1, Integrin alpha-V/beta-3 (Homo sapiens). The experiment in a line: Inhibition of human […] alphaVbeta3 expressed in african green monkey Vero E6 cells assessed as inhibition of Andes CHI-7913 viral entry at 1 mM.
Test [8] shares this target. The experiment in a line: Inhibition of human […] alphaVbeta3 expressed in african green monkey Vero E6 cells assessed as inhibition of SNV SN77734 entry at 10 uM.
Test [9] has the same target. As to the kind of experiment: Inhibition of human […] alphaVbeta3 expressed in african green monkey Vero E6 cells assessed as inhibition of Andes CHI-7913 viral entry at 10 uM.
Test [10] shares this target. As to the kind of experiment: Inhibition of human […] alphaVbeta3 expressed in african green monkey Vero E6 cells assessed as inhibition of Hantaan 76/118 viral entry at 1 mM.
Test [11] shares this target. The experiment in a line: Inhibition of human alphaVbeta3 receptor expressed in african green monkey Vero E6 cells assessed as inhibition of SNV infection in cells at 2 mM by immunofluorescent assay. In outline: as §1

Regarding `O=C(NCc1cccs1)C(Cc1ccccc1)NS(=O)(=O)c1ccc2nsnc2c1` (racemic), the inhibition result in [1], in [4], in test [5], in [6], in [7] and in test [8] was “Active” in each case. In addition, the inhibition result in [9] and in test [10] was “Active” throughout. Moreover, the inhibition in test [2] was 29%; in test [3] it was “Dose-dependent effect”.

As for `O=c1c(/C=N/Cc2ccco2)c(CSc2ccc(Cl)cc2)[nH]n1-c1nc2ccccc2s1`, the inhibition entry in test [1], in [4], in [5], in [6], in [7] and in [8] was “Active” in each case. Also, the inhibition entry in [9] and in test [10] was “Active” in each case. The inhibition was 29% in test [2] and “Dose-dependent effect” in test [3].

`CC(C)[C@@H]1NC(=O)[C@H](Cc2ccccc2)NC(=O)[C@H]2CCCN2C(=O)[C@@H](N)CSSC[C@@H](C(=O)O)NC1=O`: the inhibition in test [11] turned out to be 53%. The inhibition result in [1], in [4], in test [5], in test [6], in test [7] and in test [8] was “Active” each time. The inhibition entry in test [9] and in test [10] was “Active” throughout.

With `O=C(NCc1ccc2c(c1)OCO2)C(Cc1ccccc1)NS(=O)(=O)c1cccc2cccnc12` (racemic), the inhibition entry in [1], in [4], in [5], in [6], in test [7] and in test [8] was “Active” throughout. The inhibition entry in [9] and in [10] was “Active” each time. For the same molecule, the values for the inhibition in test [2] and in test [3] were 46.5% and “Dose-dependent effect”, respectively.

Take `COc1ccc(C(CC(=O)NCCN2CCOCC2)NS(=O)(=O)c2ccc(Cl)cc2)cc1` (stereo not given): in test [2], the inhibition is 0%.

With `COc1ccc(S(=O)(=O)NC(CC(=O)NCc2ccc3c(c2)OCO3)c2ccco2)cc1` (stereo not given), the inhibition in test [2] turned out to be 0%.

Regarding `O=C(Nc1ccccc1)C(Cc1ccccc1)NS(=O)(=O)c1cccc2cccnc12` (stereo not given), in test [2], the inhibition is 0%.

In the case of `O=C(O)CCCCCNC(=O)/C(=C/c1ccccc1)NC(=O)c1ccco1`, in test [2], the inhibition came to 0%.

With `O=C(NCC1CCCO1)C(Cc1ccccc1)NS(=O)(=O)c1cccc2nsnc12` (stereo not given), the inhibition in [2] turned out to be 2%.

With `O=S(=O)(c1cccc(SCc2ccccc2)c1)c1cccc(SCc2ccccc2)c1`, in test [2], the inhibition stood at 44.2%.

As to `CCC(Sc1nc2ccsc2c(=O)n1Cc1ccc2c(c1)OCO2)C(=O)NCc1ccco1` (stereo not given), the inhibition in test [2] turned out to be 41%.

Take `O=C1c2cccnc2C(=O)N1Cc1ccc(F)cc1S(=O)(=O)N1CCC(Cc2ccccc2)CC1`: the inhibition in test [2] stood at 0%.

With `O=C(NC1CCCCCC1)C(Cc1ccccc1)NS(=O)(=O)c1cccc2nsnc12` (stereo not given), the inhibition in [2] was determined as 0%.

As to `O=C(CSc1nc2ccccc2c(=O)n1Cc1ccc2c(c1)OCO2)NCc1ccco1`, the inhibition in test [2] turned out to be 34.2%.

As for `CCOC(=O)N1CCN(C(=O)C(Cc2ccccc2)NS(=O)(=O)c2ccc3nsnc3c2)CC1` (stereo not given), the inhibition in test [2] stood at 4%.

Turning to `COc1ccc(CCNC(=O)C(Cc2ccccc2)NS(=O)(=O)c2ccc(Cl)cc2)cc1OC` (stereo not given), the inhibition in test [2] is 14%.

For `O=C(NCc1cccnc1)C(Cc1ccccc1)NS(=O)(=O)c1cccc2nsnc12` (stereo not given), the inhibition in test [2] amounted to 35%.

For `O=C(CSc1nc2ccccc2n1S(=O)(=O)c1ccc(Cl)cc1)NCCc1ccccc1`, the inhibition in test [2] was found to be 13.6%.

Regarding `O=C(NC(C(=O)N/N=C/c1ccco1)c1nnc(O)c2ccccc12)c1ccccc1` (stereo not given), the inhibition in [2] amounted to 33%.

On to `CCOC(=O)N1CCC(NC(=O)C(Cc2ccccc2)NS(=O)(=O)c2cccc3nsnc23)CC1` (stereo not given), for which the inhibition in [2] was 0%.

With `COc1ccc(CCNC(=O)C(Cc2ccccc2)NS(=O)(=O)c2cccc3nsnc23)cc1OC` (stereo not given), the inhibition in test [2] is 0%.

As for `COc1ccc(/C=N/NC(=O)c2sc3ccccc3c2Cl)cc1CSc1ccccn1`, the inhibition in test [2] stood at 0%.

Take `CCCN(CCC)CCNC(=O)C(Cc1ccccc1)NS(=O)(=O)c1cccc2nsnc12` (stereo not given): the inhibition in test [2] was 34%.

For the molecule `CCCCN(CC)CCCNC(=O)C1CCCN(c2ncnc3onc(C)c23)C1` (stereo not given), the inhibition in test [2] turned out to be 3.1%.

Regarding `O=C(NC(Cc1c[nH]c2ccccc12)C(=O)OCC(=O)c1ccc(Cl)cc1)Oc1ccccc1` (stereo not given), the inhibition in [2] is 29%.

For `CC(C)C[C@@H]1NC(=O)[C@H](CCC(N)=O)NC(=O)[C@H]([C@@H](C)O)NC(=O)[C@H](CCCCN)NC(=O)[C@H](C(C)C)NC(=O)[C@H](Cc2ccccc2)NC(=O)[C@@H]2CCCN2C(=O)[C@@H](N)CSSC[C@@H](C(=O)O)NC1=O` (H-CPFVKTQLC-OH; disulfide 1-9), in test [11], the inhibition came to 54.6%.

With `N#Cc1ccccc1OCC(=O)N/N=C/c1cc(Br)ccc1OC(=O)c1ccccc1`, the inhibition in [2] came out at 15%.

Take `COc1ccc(Cl)cc1NC(=O)C(Cc1ccccc1)NS(=O)(=O)c1cccc2cccnc12` (stereo not given): in [2], the inhibition came to 8%.

Regarding `Cc1cccc(CN2C(=O)c3ccccc3Sc3ccc(C(=O)NCc4ccco4)cc32)c1`, the inhibition in [2] came out at 26%.

For the molecule `Cc1cccc(NC(=O)C(Cc2ccccc2)NS(=O)(=O)c2cccc3nsnc23)n1` (stereo not given), the inhibition in [2] turned out to be 17.7%.

Take `O=C(CCn1c(=O)c2ccccc2n(Cc2cc(=O)n3ccccc3n2)c1=O)NCc1ccco1`: the inhibition in test [2] was determined as 15%.

In the case of `Cc1ccc(S(=O)(=O)NC(Cc2ccc(F)cc2)C(=O)NC(CCCNC(=N)N)C(=O)O)cc1` (stereo not given) (Tos-[Phe(4-F)]-Arg-OH; configuration not given here), the inhibition in test [2] is 0%.

Consider `O=S(=O)(c1cccc2cccnc12)N1CCN(Cc2ccc3c(c2)OCO3)CC1`, for which the inhibition in [2] is 0%.

For the molecule `COc1ccc(NC(=O)C(Cc2ccccc2)NS(=O)(=O)c2cccc3cccnc23)c(OC)c1` (stereo not given), the inhibition in test [2] was 22.5%.

Regarding `COc1cccc(CNC(=O)C(Cc2ccccc2)NS(=O)(=O)c2cccc3cccnc23)c1` (stereo not given), in [2], the inhibition was 0.8%.

On to `O=C(NCc1ccccc1Cl)C(Cc1ccccc1)NS(=O)(=O)c1cccc2nsnc12` (stereo not given), for which the inhibition in test [2] amounted to 0%.

`Cc1cccc(OCC(=O)N/N=C/c2ccc(OC(=O)/C=C/c3ccco3)cc2)c1`: the inhibition in [2] was found to be 8%.

Take `CC(NC(=O)C(Cc1ccccc1)NS(=O)(=O)c1cccc2nsnc12)c1ccccc1` (stereo not given): the inhibition in [2] turned out to be 2%.

For `O=C(NCc1ccco1)C(Cc1ccccc1)NS(=O)(=O)c1ccc2nsnc2c1` (stereo not given), the inhibition in test [2] came to 21%.

`Cc1ccc(S(=O)(=O)N2CCN(C(=O)CSc3nnc(C)c(=O)[nH]3)C2c2ccccc2)cc1` (stereo not given): the inhibition in test [2] was found to be 4%.
